# Measured values taken from ChEMBL document CHEMBL1154352, “Toll-like receptor 7 selective synthetic oligoribonucleotide agonists: synthesis and structure-activity relationship studies” (J Med Chem, 2009).
# The source made the active and inactive calls. No cut-off for these calls is given here.
# Columns and labels:
# [1] = Metabolic stability in human serum assessed as full length product remaining after 10 mins by HPLC; assay type: ADME, cell-free; conditions: read-out: Stability
# Procedure, shortened: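 About 0.5 A260 units compound in 1% human serum in PBS, 37 °C; aliquot taken at 10 min, analysed by anion-exchange HPLC for percent intact full-length product.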
# [2] = target: T1, Toll-like receptor 7 (Homo sapiens) (UniProt Q9NYK1); experiment: Activation of human TLR7 expressed in HEK293XL assessed as fold induction of NF-kappaB activity at 50 ug/ml after 18 hrs by reporter gene assay relative to control
# T1 sequence (whole entry): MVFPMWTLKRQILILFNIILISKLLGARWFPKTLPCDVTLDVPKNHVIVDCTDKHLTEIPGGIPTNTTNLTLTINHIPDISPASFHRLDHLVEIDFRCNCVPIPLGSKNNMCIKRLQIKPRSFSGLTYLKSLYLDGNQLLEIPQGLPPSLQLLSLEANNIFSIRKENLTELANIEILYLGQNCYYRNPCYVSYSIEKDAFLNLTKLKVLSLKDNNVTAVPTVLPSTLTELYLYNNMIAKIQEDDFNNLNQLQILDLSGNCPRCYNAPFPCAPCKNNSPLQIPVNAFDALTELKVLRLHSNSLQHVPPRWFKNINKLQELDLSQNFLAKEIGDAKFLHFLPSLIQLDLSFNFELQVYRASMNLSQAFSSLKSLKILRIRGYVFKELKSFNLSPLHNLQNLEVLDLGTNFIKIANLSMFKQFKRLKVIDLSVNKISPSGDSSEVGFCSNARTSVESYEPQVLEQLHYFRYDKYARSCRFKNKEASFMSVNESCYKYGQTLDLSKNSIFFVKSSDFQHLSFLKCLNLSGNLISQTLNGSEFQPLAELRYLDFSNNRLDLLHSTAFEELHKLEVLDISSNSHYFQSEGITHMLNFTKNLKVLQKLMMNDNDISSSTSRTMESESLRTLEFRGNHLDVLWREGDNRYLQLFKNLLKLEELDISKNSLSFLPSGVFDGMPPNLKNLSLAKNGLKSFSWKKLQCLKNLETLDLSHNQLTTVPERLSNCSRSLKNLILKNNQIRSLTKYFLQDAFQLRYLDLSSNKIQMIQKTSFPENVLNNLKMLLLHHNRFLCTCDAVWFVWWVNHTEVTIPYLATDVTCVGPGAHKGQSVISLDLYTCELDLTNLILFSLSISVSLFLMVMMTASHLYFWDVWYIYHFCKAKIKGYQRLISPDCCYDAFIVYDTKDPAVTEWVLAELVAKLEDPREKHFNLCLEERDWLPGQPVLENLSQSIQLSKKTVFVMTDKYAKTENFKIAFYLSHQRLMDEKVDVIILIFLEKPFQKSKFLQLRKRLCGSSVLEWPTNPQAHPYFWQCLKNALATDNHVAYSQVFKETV
# Procedure, shortened: (§1)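 HEK293 cells stably expressing human TLR7 or TLR8, transiently transfected with SEAP reporter plasmid; medium replaced, SIMRA compounds added, 18 h incubation. Supernatant SEAP measured by QuantiBlue; expressed as fold increase in NF-κB activity over PBS control. Tabulated data at 50 μg/mL, representative of three independent experiments.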
# [3] = target: T2, Toll-like receptor 8 (Homo sapiens) (UniProt Q9NR97); experiment: Activation of human TLR8 expressed in HEK293XL assessed as fold induction of NF-kappaB activity at 50 ug/ml after 18 hrs by reporter gene assay relative to control; procedure, shortened: as §1
# T2 sequence (whole entry): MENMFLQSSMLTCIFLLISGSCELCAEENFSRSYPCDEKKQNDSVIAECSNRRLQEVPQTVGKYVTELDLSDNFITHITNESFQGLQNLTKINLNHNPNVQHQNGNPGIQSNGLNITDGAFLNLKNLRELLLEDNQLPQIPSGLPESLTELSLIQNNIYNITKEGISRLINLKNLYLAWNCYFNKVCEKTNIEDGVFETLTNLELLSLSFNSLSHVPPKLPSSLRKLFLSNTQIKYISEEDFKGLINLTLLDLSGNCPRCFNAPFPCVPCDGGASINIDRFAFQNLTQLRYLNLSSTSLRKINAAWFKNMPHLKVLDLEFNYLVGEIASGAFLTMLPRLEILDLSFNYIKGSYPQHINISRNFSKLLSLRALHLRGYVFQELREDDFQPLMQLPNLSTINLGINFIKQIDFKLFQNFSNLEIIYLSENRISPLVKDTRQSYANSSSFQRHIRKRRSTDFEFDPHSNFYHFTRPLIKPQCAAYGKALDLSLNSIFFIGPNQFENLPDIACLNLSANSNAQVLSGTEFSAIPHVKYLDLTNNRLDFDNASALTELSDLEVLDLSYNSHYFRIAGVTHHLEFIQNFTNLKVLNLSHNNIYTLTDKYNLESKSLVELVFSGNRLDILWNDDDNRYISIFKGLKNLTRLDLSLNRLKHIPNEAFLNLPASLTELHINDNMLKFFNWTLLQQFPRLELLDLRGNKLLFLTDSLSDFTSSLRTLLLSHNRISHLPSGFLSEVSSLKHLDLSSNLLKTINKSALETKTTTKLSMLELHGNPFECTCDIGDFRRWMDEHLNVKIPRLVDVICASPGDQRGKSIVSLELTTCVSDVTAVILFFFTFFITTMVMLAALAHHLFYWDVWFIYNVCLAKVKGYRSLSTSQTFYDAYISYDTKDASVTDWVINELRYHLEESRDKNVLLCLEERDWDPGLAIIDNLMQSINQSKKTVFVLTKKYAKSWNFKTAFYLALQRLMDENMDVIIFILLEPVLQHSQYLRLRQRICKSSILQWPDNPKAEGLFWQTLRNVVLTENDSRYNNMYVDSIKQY
# [4] = species on record: Homo sapiens; experiment: Ratio of human TLR7 activity to human TLR8 activity
# Procedure, shortened: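 TLR7/TLR8 ratio computed from fold NF-κB (SEAP reporter) activation in HEK293 cells stably expressing human TLR7 versus TLR8, compounds at 50 μg/mL, 18 h exposure; representative of three independent experiments.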
# [5] = test system: Splenocyte; experiment: Immunomodulatory activity in C57BL/6 mouse splenocytes bearing TLR7 receptor assessed as IL6 release at 100 ug/ml after 24 hrs by ELISA; assay type: functional, cell-based
# Procedure, shortened: (§2)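 C57BL/6 splenocytes in RPMI 1640 with 10% FBS, penicillin/streptomycin, 2 mM L-glutamine, plated at 5 × 10^6 cells/mL; compounds in PBS added, 37 °C for 24 h. Supernatant IL-12 and IL-6 by ELISA; representative of three independent experiments.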
# [6] = test system: Splenocyte; experiment: Immunomodulatory activity in C57BL/6 mouse splenocytes bearing TLR7 receptor assessed as IL12 release at 100 ug/ml after 24 hrs by ELISA; assay type: functional, cell-based; procedure, shortened: as §2
remaining at 10 min [1],fold change (FC) [2],fold change (FC) [3],Ratio [4],Activity [5],Activity [6],SMILES
72%,23.3,1.8,12.9,Active,Active,Nc1ccn([C@@H]2O[C@H](COP(=O)(S)O[C@H]3[C@@H](O)[C@H](n4ccc(N)nc4=O)O[C@@H]3COP(=O)(S)O[C@H]3[C@@H](O)[C@H](n4cnc5c(N)ncnc54)O[C@@H]3COP(=O)(S)O[C@H]3[C@@H](O)[C@H](n4ccc5c(=O)[nH]c(N)nc54)O[C@@H]3COP(=O)(S)O[C@H]3[C@@H](O)[C@H](n4ccc(=O)[nH]c4=O)O[C@@H]3COP(=O)(S)O[C@H]3[C@@H](O)[C@H](n4ccc(=O)[nH]c4=O)O[C@@H]3COP(=O)(S)O[C@H]3[C@@H](O)[C@H](n4ccc(N)nc4=O)O[C@@H]3COP(=O)(S)O[C@H]3[C@@H](O)[C@H](n4cnc5c(N)ncnc54)O[C@@H]3CO)[C@@H](OP(=O)(S)OC[C@H]3O[C@@H](n4ccc(=O)[nH]c4=O)[C@H](O)[C@@H]3OP(=O)(S)OC[C@H]3O[C@@H](n4ccc(=O)[nH]c4=O)[C@H](O)[C@@H]3OP(=O)(S)OC[C@H]3O[C@@H](n4ccc(=O)[nH]c4=O)[C@H](O)[C@@H]3OP(=O)(S)OCC(O)COP(=O)(S)O[C@H]3[C@@H](O)[C@H](n4ccc(=O)[nH]c4=O)O[C@@H]3COP(=O)(S)O[C@H]3[C@@H](O)[C@H](n4ccc(=O)[nH]c4=O)O[C@@H]3COP(=O)(S)O[C@H]3[C@@H](O)[C@H](n4ccc(=O)[nH]c4=O)O[C@@H]3COP(=O)(S)O[C@H]3[C@@H](O)[C@H](n4ccc(N)nc4=O)O[C@@H]3COP(=O)(S)O[C@H]3[C@@H](O)[C@H](n4ccc(N)nc4=O)O[C@@H]3COP(=O)(S)O[C@H]3[C@@H](O)[C@H](n4cnc5c(N)ncnc54)O[C@@H]3COP(=O)(S)O[C@H]3[C@@H](O)[C@H](n4ccc5c(=O)[nH]c(N)nc54)O[C@@H]3COP(=O)(S)O[C@H]3[C@@H](O)[C@H](n4ccc(=O)[nH]c4=O)O[C@@H]3COP(=O)(S)O[C@H]3[C@@H](O)[C@H](n4ccc(=O)[nH]c4=O)O[C@@H]3COP(=O)(S)O[C@H]3[C@@H](O)[C@H](n4ccc(N)nc4=O)O[C@@H]3COP(=O)(S)O[C@H]3[C@@H](O)[C@H](n4cnc5c(N)ncnc54)O[C@@H]3CO)[C@H]2O)c(=O)n1 (some centres not stated)
87%,9.1,1.4,6.5,Active,Active,Nc1ccn([C@@H]2O[C@H](COP(=O)(S)O[C@H]3[C@@H](O)[C@H](n4cnc5c(N)ncnc54)O[C@@H]3CO)[C@@H](OP(=O)(S)OC[C@H]3O[C@@H](n4ccc(=O)[nH]c4=O)[C@H](O)[C@@H]3OP(=O)(S)OC[C@H]3O[C@@H](n4ccc(=O)[nH]c4=O)[C@H](O)[C@@H]3OP(=O)(S)OC[C@H]3O[C@@H](n4ccc5c(=O)[nH]c(N)nc54)[C@H](O)[C@@H]3OP(=O)(S)OC[C@H]3O[C@@H](n4cnc5c(N)ncnc54)[C@H](O)[C@@H]3OP(=O)(S)OC[C@H]3O[C@@H](n4ccc(N)nc4=O)[C@H](O)[C@@H]3OP(=O)(S)OC[C@H]3O[C@@H](n4ccc(=O)[nH]c4=O)[C@H](O)[C@@H]3OP(=O)(S)OC[C@H]3O[C@@H](n4ccc(=O)[nH]c4=O)[C@H](O)[C@@H]3OP(=O)(S)OC[C@H]3O[C@@H](n4ccc5c(=O)[nH]c(N)nc54)[C@H](O)[C@@H]3OP(=O)(S)OC[C@H]3O[C@@H](n4cnc5c(N)ncnc54)[C@H](O)[C@@H]3OP(=O)(S)OCC(O)COP(=O)(S)O[C@H]3[C@@H](O)[C@H](n4cnc5c(N)ncnc54)O[C@@H]3COP(=O)(S)O[C@H]3[C@@H](O)[C@H](n4ccc5c(=O)[nH]c(N)nc54)O[C@@H]3COP(=O)(S)O[C@H]3[C@@H](O)[C@H](n4ccc(=O)[nH]c4=O)O[C@@H]3COP(=O)(S)O[C@H]3[C@@H](O)[C@H](n4ccc(=O)[nH]c4=O)O[C@@H]3COP(=O)(S)O[C@H]3[C@@H](O)[C@H](n4ccc(N)nc4=O)O[C@@H]3COP(=O)(S)O[C@H]3[C@@H](O)[C@H](n4cnc5c(N)ncnc54)O[C@@H]3COP(=O)(S)O[C@H]3[C@@H](O)[C@H](n4ccc5c(=O)[nH]c(N)nc54)O[C@@H]3COP(=O)(S)O[C@H]3[C@@H](O)[C@H](n4ccc(=O)[nH]c4=O)O[C@@H]3COP(=O)(S)O[C@H]3[C@@H](O)[C@H](n4ccc(=O)[nH]c4=O)O[C@@H]3COP(=O)(S)O[C@H]3[C@@H](O)[C@H](n4ccc(N)nc4=O)O[C@@H]3COP(=O)(S)O[C@H]3[C@@H](O)[C@H](n4cnc5c(N)ncnc54)O[C@@H]3CO)[C@H]2O)c(=O)n1 (some centres not stated)
